Published values gathered from unrelated publications.
Compare with care: the assays were run in different laboratories.
Technique: competition with immobilised ligand
JAK3 JH1: Tyrosine-protein kinase JAK3, JH1 (JAK3, Homo sapiens, UniProt P52333)
JAK3: Tyrosine-protein kinase JAK3 (JAK3, Homo sapiens, UniProt P52333)

O=C(Nc1c[nH]nc1C(=O)NC1CCNCC1)c1cc(F)cc(F)c1  remaining binding (JAK3 JH1; binding; 1 µM): 100%
N#Cc1ccccc1CSc1nnc2c(n1)[nH]c1ccccc12  remaining binding (JAK3 JH1; binding; 10 µM): 93%
CCN1CCN(Cc2ccc(C(=O)Nc3ccc(C)c(Oc4ccc5c(c4)CC(=O)N5)c3)cc2C(F)(F)F)CC1  remaining binding (JAK3 JH1; binding; 1 µM): 97%
COc1cnc(Nc2cccc(S(N)(=O)=O)c2)nc1N1CCN(c2ccccc2)CC1  remaining binding (JAK3 JH1; binding; 1 µM): 42%
Nc1ncc2c(n1)-c1c([nH]c3ccc(C#CC4CC4)cc13)CCCC2  remaining binding (JAK3 JH1; binding; 1 µM): 80%
C[C@@H]1CN(c2ccc3ncc(-c4ccc5[nH]nc(C6CC6)c5c4)n3n2)C[C@H](C)O1  remaining binding (JAK3; binding; 50 nM): 76%
CS(=O)(=O)NCC[C@H](NC(=O)c1cncc2c1cnn2-c1ccc(F)cc1)c1ccnc(S(C)(=O)=O)c1  remaining binding (JAK3 JH1; cell-free assay; 1 µM): 100%
FC(F)(F)Oc1cccc(-c2cnc3ccc(-c4ccncc4)nn23)c1  remaining binding (JAK3 JH1; cell-free assay; 5 µM): 23%
Cc1cnc(Nc2ccc(C(=O)N3CCC(N4CCCC4)CC3)cc2)nc1-c1cc2ccccc2s1  remaining binding (JAK3 JH1; binding; 1 µM): 0%
O=C(NCc1ncc(C(F)(F)F)cc1Cl)c1ccc2c(c1)C1(CCS(=O)(=O)CC1)[C@H](C1CC1)N2S(=O)(=O)c1ccc(F)cc1  remaining binding (JAK3 JH1; cell-free assay; 1 µM): 79%
CNC(=O)[C@@H]1CC[C@@H](n2c(-c3ccc4cnccc4c3)nc3ccc(C(=O)NCc4cccc(C(N)=O)c4)cc32)C1  remaining binding (JAK3 JH1; binding; 1 µM): 100%
Cc1noc([C@H]2C[C@@H](c3ccc(C(F)(F)F)cc3)CN(C(=O)N3CCS(=O)(=O)C3)C2)n1  remaining binding (JAK3 JH1; cell-free assay; 1 µM): 100%
O=C(c1ccc(Nc2ncc(Cl)c(-c3cc4ccccc4s3)n2)cc1)N1CCC(N2CCCC2)CC1  remaining binding (JAK3 JH1; binding; 1 µM): 0%
C=CC(=O)N1CCC(C(=O)NCC(=O)N2CCN(c3nc(-c4cnc(N)nc4C(F)F)nc(N4CCOCC4)n3)CC2)CC1  remaining binding (JAK3 JH1; binding; 1 µM): 88%
CC1CCCN1c1nccc(-c2cnn3ncccc23)n1 (stereo not shown)  remaining binding (JAK3 JH1; cell-free assay; 1 µM): 97%
O=C(NCCCN1CCOCC1)c1ccc(Nc2nccc(-c3cc4ccccc4s3)n2)cc1  remaining binding (JAK3 JH1; binding; 1 µM): 6.4%
Cc1cnn2ncc(-c3ccnc(N(C)C)n3)c2c1  remaining binding (JAK3 JH1; cell-free assay; 1 µM): 91%
CC(=O)N1CCC(c2ccc(C(=O)NC(=N)N)cc2C(F)(F)F)CC1  remaining binding (JAK3 JH1; cell-free assay; 1 µM): 100%
CN(C)c1nccc(-c2cnn3ncccc23)n1  remaining binding (JAK3 JH1; cell-free assay; 1 µM): 0%
N#CC1(c2ccccn2)CCN(Cc2cc(C(=O)N3CCCC3)c(=O)n3ccccc23)CC1  remaining binding (JAK3 JH1; cell-free assay; 1 µM): 100%
COc1ccnn2ncc(-c3ccnc(N(C)C)n3)c12  remaining binding (JAK3 JH1; cell-free assay; 1 µM): 94%
CNC(=O)c1ccc(Nc2ncc(C(F)(F)F)c(NCc3nccnc3N(C)S(C)(=O)=O)n2)cc1  remaining binding (JAK3; binding; 1 µM): 8.2%
